Laboratory results published in ChEMBL document CHEMBL4190233, “Exploring the cycloheptathiophene-3-carboxamide scaffold to disrupt the interactions of the influenza polymerase subunits and obtain potent anti-influenza activity” (Eur J Med Chem, 2017).

Key:
[1] = target: PA/PB1 (Influenza A virus (A/Puerto Rico/8/1934(H1N1)), UniProt P03431+P03433); experiment: Inhibition of Influenza A virus 6His-tagged PA (239 to 716 residues)/GST-tagged PB1 (1 to 25 residues) protein-protein interaction expressed in Escherichia coli measured after overnight incubation by ELISA
[2] = Cytotoxicity against MDCK cells assessed as reduction in cell viability after 48 hrs by MTT assay; assay type: cell-based, Canis lupus familiaris; settings: dog
Outline: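 MDCK cells, 2 x 10⁴/well, grown 24 h, then exposed to serial compound dilutions or DMSO in DMEM/10% FBS for 48 h at 37 °C. MTT (5 mg/mL in PBS) was added for 4 h, then cells were lysed in solubilization solution overnight at 37 °C and read at 620 nm.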

Influenza A virus = experiment: Antiviral activity against Influenza A virus A/PR/8/34 (H1N1) infected in MDCK cells measured after 48 hrs post infection by plaque reduction assay; assay type: functional, organism-based; settings: A/Puerto Rico/8/1934(H1N1)
Outline: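 MDCK cells, 5 x 10⁵/well, grown 24 h at 37 °C, washed in serum-free DMEM, then infected with A/PR/8/34 (Cambridge lineage) at 40 PFU/well for 1 h at 37 °C. Medium held TPCK-trypsin 1 μg/mL and 0.14% BSA, with compound at varied concentrations or DMSO. Overlay was the same medium plus 1.2% Avicel. At 48 h cells were formaldehyde-fixed and toluidine-blue stained. Plaques were counted against DMSO (100%).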

[3] = Therapeutic index, ratio of CC50 for MDCK cells to EC50 for Influenza A virus A/PR/8/34 (H1N1) infected in MDCK cells; assay type: toxicity, cell-based; settings: dog, read-out: Ratio CC50/EC50

Q: Which IC50 [1] does the source give for `COc1ccccc1C(=O)Nc1sc2c(c1C(=O)Nc1ccccn1)CCCCC2` here?
A: 22 µM

Q: And the CC50 at 48 h [2]?
A: 147 µM

Q: What about the EC50 (Influenza A virus) of the same compound?
A: 86 µM

Q: For `COc1ccccc1C(=O)Nc1sc2c(c1C(=O)Nc1ccc(Cl)cc1)CCCCC2`, which IC50 [1] is on record?
A: 78 µM

Q: And the CC50 at 48 h [2]?
A: > 250 µM

Q: And the EC50 (Influenza A virus)?
A: 82 µM

Q: What does the source list for `O=C(Nc1sc2c(c1C(=O)Nc1nccs1)CCCCC2)c1ccccc1O`?
A: IC50 [1]: 69 µM; CC50 at 48 h [2]: > 250 µM; EC50 (Influenza A virus): 0.18 µM; selectivity ratio [3]: > 1390

Q: What does the source list for `NC(=O)c1ncn([C@@H]2O[C@H](CO)[C@@H](O)[C@H]2O)n1` [RIBAVIRIN]?
A: CC50 at 48 h [2]: > 250 µM; EC50 (Influenza A virus): 10 µM

Q: Which results are given for `COc1ccccc1NC(=O)c1c(NC(=O)c2ccc(Cl)cc2)sc2c1CCCCC2`?
A: IC50 [1]: 45 µM; CC50 at 48 h [2]: > 250 µM; EC50 (Influenza A virus): 24 µM

Q: Which results are given for `O=C(Nc1sc2c(c1C(=O)NCc1ccccn1)CCCCC2)c1ccccc1O`?
A: IC50 [1]: 33 µM; CC50 at 48 h [2]: > 250 µM; EC50 (Influenza A virus): > 100 µM

Q: Which CC50 at 48 h [2] does the source give for `CSCC[C@H](N)C(=O)N[C@@H](CC(=O)O)C(=O)N[C@H](C(=O)N[C@@H](CC(N)=O)C(=O)N1CCC[C@H]1C(=O)N[C@H](C(=O)N[C@@H](CC(C)C)C(=O)N[C@@H](CC(C)C)C(=O)N[C@@H](Cc1ccccc1)C(=O)N[C@@H](CC(C)C)C(=O)N[C@@H](CCCCN)C(=O)N[C@H](C(=O)N1CCC[C@H]1C(=O)N[C@@H](C)C(=O)N[C@@H](CCC(N)=O)C(=O)O)C(C)C)[C@@H](C)O)C(C)C` here?
A: > 100 µM

Q: What about the EC50 (Influenza A virus) of the same compound?
A: 41 µM

Q: For `O=C(Nc1sc2c(c1C(=O)NC1CCCCC1)CCCCC2)c1ccccc1O`, which IC50 [1] is on record?
A: 114 µM

Q: And the CC50 at 48 h [2]?
A: 172 µM

Q: And the EC50 (Influenza A virus)?
A: > 100 µM

Q: Which results are given for `O=C(Nc1sc2c(c1C(=O)Nc1ccc(Cl)cc1)CCCCC2)c1ccccc1O`?
A: IC50 [1]: 18 µM; CC50 at 48 h [2]: > 250 µM; EC50 (Influenza A virus): 1.2 µM; selectivity ratio [3]: > 200

Q: With `O=C(Nc1sc2c(c1C(=O)Nc1ccccn1)CCCCC2)c1cccc(O)c1` as the compound, how does the IC50 [1] read?
A: 23 µM

Q: And the CC50 at 48 h [2]?
A: 248 µM

Q: And the EC50 (Influenza A virus)?
A: 22 µM

Q: Which IC50 [1] does the source give for `Nc1ccc(C(=O)Nc2sc3c(c2C(=O)Nc2ccccn2)CCCCC3)cc1` here?
A: 65 µM

Q: What about the CC50 at 48 h [2] of the same compound?
A: > 250 µM

Q: What about the EC50 (Influenza A virus) of the same compound?
A: 0.26 µM

Q: Which results are given for `CN1CCN(C(=O)c2c(NC(=O)c3ccccc3O)sc3c2CCCCC3)CC1`?
A: IC50 [1]: > 200 µM; CC50 at 48 h [2]: > 250 µM; EC50 (Influenza A virus): 94 µM

Q: What does the source list for `O=C(Nc1sc2c(c1C(=O)Nc1ccccn1)CCCCC2)c1ccc(O)cc1`?
A: IC50 [1]: 26 µM; CC50 at 48 h [2]: > 250 µM; EC50 (Influenza A virus): 19 µM

Q: Which IC50 [1] does the source give for `Nc1ccccc1C(=O)Nc1sc2c(c1C(=O)Nc1ccccn1)CCCCC2` here?
A: > 200 µM

Q: And the CC50 at 48 h [2]?
A: > 250 µM

Q: What about the EC50 (Influenza A virus) of the same compound?
A: 101 µM

Q: Which results are given for `O=C(Nc1sc2c(c1C(=O)Nc1ccccn1)CCCCC2)c1ccccc1O`?
A: IC50 [1]: 15 µM; CC50 at 48 h [2]: > 250 µM; EC50 (Influenza A virus): 2.6 µM; selectivity ratio [3]: > 96

Q: What does the source list for `O=C(Nc1sc2c(c1C(=O)Nc1ccccc1O)CCCCC2)c1ccccn1`?
A: IC50 [1]: 118 µM; CC50 at 48 h [2]: > 250 µM; EC50 (Influenza A virus): 8.2 µM

Q: Which IC50 [1] does the source give for `O=C(Nc1sc2c(c1C(=O)Nc1ccccc1)CCCCC2)c1ccccc1O` here?
A: 58 µM

Q: And the CC50 at 48 h [2]?
A: > 250 µM

Q: And the EC50 (Influenza A virus)?
A: 30 µM

Q: What does the source list for `CC(C)(C)NC(=O)c1c(NC(=O)c2ccccc2O)sc2c1CCCCC2`?
A: IC50 [1]: 156 µM; CC50 at 48 h [2]: > 250 µM; EC50 (Influenza A virus): > 100 µM

Q: Which results are given for `O=C(Nc1sc2c(c1C(=O)N1CCN(c3ccccn3)CC1)CCCCC2)c1ccccc1O`?
A: IC50 [1]: 197 µM; CC50 at 48 h [2]: 145 µM; EC50 (Influenza A virus): > 100 µM

Q: What does the source list for `O=C(Nc1sc2c(c1C(=O)Nc1ccc(F)cc1)CCCCC2)c1ccccc1O`?
A: IC50 [1]: 20 µM; CC50 at 48 h [2]: > 250 µM; EC50 (Influenza A virus): 1.2 µM; selectivity ratio [3]: > 200

Q: Which IC50 [1] does the source give for `O=C(Nc1sc2c(c1C(=O)Nc1ccccc1O)CCCCC2)c1ccc(Cl)cc1` here?
A: 26 µM

Q: And the CC50 at 48 h [2]?
A: 28 µM

Q: What about the EC50 (Influenza A virus) of the same compound?
A: 1.8 µM

Q: Which results are given for `O=C(Nc1sc2c(c1C(=O)NCc1ccccc1)CCCCC2)c1ccccc1O`?
A: IC50 [1]: 191 µM; CC50 at 48 h [2]: 172 µM; EC50 (Influenza A virus): > 100 µM

Q: With `CC(C)NC(=O)c1c(NC(=O)c2ccccc2O)sc2c1CCCCC2` as the compound, how does the IC50 [1] read?
A: > 200 µM

Q: And the CC50 at 48 h [2]?
A: > 250 µM

Q: What about the EC50 (Influenza A virus) of the same compound?
A: > 100 µM
